Measurements reported in ChEMBL document CHEMBL5724801, “EUbOPEN Chemogenomics Library - Multiplex” (2024).
“And” between values parts separate entries of the source, which are not always exact repeats. Equal entries are not always repeated.

Tests used:
Assay type in all cases: toxicity, cell-based
[1] = tested on: Fibroblast; assay: Multiplex assay against human fibroblast
Outline: (§1)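 Live cells were stained at seeding with Hoechst33342, BioTracker Green Microtubule Cytoskeleton Dye, MitoTracker Red and Annexin V Alexa Fluor 680. Following compound addition, they were imaged on a CQ1 microscope at 37°C and 5% CO2 and gated by CellPathfinder machine learning into Hoechst high-intensity objects or normal cells, with normal cells split into healthy, pyknosed or fragmented nuclei and pyknosed cells into mitotic or apoptotic. Tubulin, mitochondrial-mass and membrane-permeability phenotypes are per cents of healthy-nucleus cells.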

[2] = tested on: HEK-293T; assay: Multiplex assay against HEK293T; details: human; outline: as §1
[3] = tested on: U2OS; assay: Multiplex assay against U2OS; details: human; outline: as §1
[4] = 12 h, 1 µM, compound concentration 1 uM
[5] = 12 h, 10 µM, compound concentration 10 uM
[6] = 24 h, 1 µM, compound concentration 1 uM
[7] = 24 h, 10 µM, compound concentration 10 uM
[8] = 48 h, 1 µM, compound concentration 1 uM
[9] = 48 h, 10 µM, compound concentration 10 uM

Structure (SMILES): CC[C@@H](C)Nc1nc(C)nc2c(-c3ccc(OC)nc3C)c(C)nn12 [PEXACERFONT]
- Population Apoptotic (%) [1, 4]: 40% and 25%
- Population Fragmented Nuclei (%) [1, 4]: 12% and 32%
- Population Healthy Nuclei (%) [1, 4]: 66% and 44%
- Population Hoechst High Intensity Objects (%) [1, 4]: 1% and 2%
- Population Mitochondria Different-Phenotype (%) [1, 4]: 4%
- Population Mitotic Cells (%) [1, 4]: 60% and 75%
- Population Normal (%) [1, 4]: 98% and 97%
- Population Pyknosed Nuclei (%) [1, 4]: 20% and 24%
- Population Tubulin-Different-Phenotype (%) [1, 4]: 35% and 65%
- Total Cell Count [1, 4]: 147 and 103
- Population Apoptotic (%) [1, 5]: 43% and 38%
- Population Fragmented Nuclei (%) [1, 5]: 15% and 21%
- Population Healthy Nuclei (%) [1, 5]: 55% and 40%
- Population Hoechst High Intensity Objects (%) [1, 5]: 2% and 8%
- Population Membrane Permeable-Phenotype (%) [1, 5]: 0% and 7%
- Population Mitochondria Different-Phenotype (%) [1, 5]: 19% and 9%
- Population Mitotic Cells (%) [1, 5]: 56% and 61%
- Population Normal (%) [1, 5]: 97% and 91%
- Population Pyknosed Nuclei (%) [1, 5]: 29% and 38%
- Population Tubulin-Different-Phenotype (%) [1, 5]: 62% and 68%
- Total Cell Count [1, 5]: 143 and 147
- Population Apoptotic (%) [1, 6]: 52% and 47%
- Population Fragmented Nuclei (%) [1, 6]: 16% and 35%
- Population Healthy Nuclei (%) [1, 6]: 70% and 42%
- Population Hoechst High Intensity Objects (%) [1, 6]: 1% and 3%
- Population Membrane Permeable-Phenotype (%) [1, 6]: 0% and 20%
- Population Mitochondria Different-Phenotype (%) [1, 6]: 3% and 2%
- Population Mitotic Cells (%) [1, 6]: 47% and 52%
- Population Normal (%) [1, 6]: 98% and 96%
- Population Pyknosed Nuclei (%) [1, 6]: 13% and 22%
- Population Tubulin-Different-Phenotype (%) [1, 6]: 38% and 61%
- Total Cell Count [1, 6]: 157 and 108
- Population Apoptotic (%) [1, 7]: 37% and 38%
- Population Fragmented Nuclei (%) [1, 7]: 16% and 18%
- Population Healthy Nuclei (%) [1, 7]: 56% and 47%
- Population Hoechst High Intensity Objects (%) [1, 7]: 1% and 7%
- Population Mitochondria Different-Phenotype (%) [1, 7]: 10% and 6%
- Population Mitotic Cells (%) [1, 7]: 62% and 61%
- Population Normal (%) [1, 7]: 98% and 92%
- Population Pyknosed Nuclei (%) [1, 7]: 27% and 33%
- Population Tubulin-Different-Phenotype (%) [1, 7]: 68% and 76%
- Total Cell Count [1, 7]: 139 and 143
- Population Apoptotic (%) [1, 8]: 54% and 25%
- Population Fragmented Nuclei (%) [1, 8]: 15% and 40%
- Population Healthy Nuclei (%) [1, 8]: 69% and 45%
- Population Hoechst High Intensity Objects (%) [1, 8]: 8% and 1%
- Population Mitochondria Different-Phenotype (%) [1, 8]: 0% and 4%
- Population Mitotic Cells (%) [1, 8]: 45% and 75%
- Population Normal (%) [1, 8]: 91% and 98%
- Population Pyknosed Nuclei (%) [1, 8]: 15% and 14%
- Population Tubulin-Different-Phenotype (%) [1, 8]: 30% and 52%
- Total Cell Count [1, 8]: 160 and 113
- Population Apoptotic (%) [1, 9]: 87% and 52%
- Population Fragmented Nuclei (%) [1, 9]: 23% and 32%
- Population Healthy Nuclei (%) [1, 9]: 53% and 50%
- Population Hoechst High Intensity Objects (%) [1, 9]: 3% and 4%
- Population Membrane Permeable-Phenotype (%) [1, 9]: 0% and 12%
- Population Mitochondria Different-Phenotype (%) [1, 9]: 14% and 9%
- Population Normal (%) [1, 9]: 96% and 95%
- Population Pyknosed Nuclei (%) [1, 9]: 22% and 16%
- Population Tubulin-Different-Phenotype (%) [1, 9]: 62% and 76%
- Total Cell Count [1, 9]: 144 and 134
- Population Apoptotic (%) [2, 4]: 33% and 47%
- Population Fragmented Nuclei (%) [2, 4]: 7% and 5%
- Population Healthy Nuclei (%) [2, 4]: 79% and 82%
- Population Hoechst High Intensity Objects (%) [2, 4]: 6% and 8%
- Population Membrane Permeable-Phenotype (%) [2, 4]: 0%
- Population Mitochondria Different-Phenotype (%) [2, 4]: 45% and 61%
- Population Mitotic Cells (%) [2, 4]: 66% and 52%
- Population Normal (%) [2, 4]: 93% and 91%
- Population Pyknosed Nuclei (%) [2, 4]: 13% and 11%
- Population Tubulin-Different-Phenotype (%) [2, 4]: 34% and 31%
- Total Cell Count [2, 4]: 399 and 314
- Population Apoptotic (%) [2, 5]: 38% and 41%
- Population Fragmented Nuclei (%) [2, 5]: 6% and 9%
- Population Healthy Nuclei (%) [2, 5]: 75% and 74%
- Population Hoechst High Intensity Objects (%) [2, 5]: 8% and 11%
- Population Membrane Permeable-Phenotype (%) [2, 5]: 0% and 1%
- Population Mitochondria Different-Phenotype (%) [2, 5]: 59% and 75%
- Population Mitotic Cells (%) [2, 5]: 61% and 58%
- Population Normal (%) [2, 5]: 91% and 88%
- Population Pyknosed Nuclei (%) [2, 5]: 17% and 16%
- Population Tubulin-Different-Phenotype (%) [2, 5]: 54% and 55%
- Total Cell Count [2, 5]: 451 and 321
- Population Apoptotic (%) [2, 6]: 24% and 45%
- Population Fragmented Nuclei (%) [2, 6]: 8% and 13%
- Population Healthy Nuclei (%) [2, 6]: 79% and 76%
- Population Hoechst High Intensity Objects (%) [2, 6]: 3% and 7%
- Population Membrane Permeable-Phenotype (%) [2, 6]: 0%
- Population Mitochondria Different-Phenotype (%) [2, 6]: 26% and 34%
- Population Mitotic Cells (%) [2, 6]: 75% and 54%
- Population Normal (%) [2, 6]: 96% and 92%
- Population Pyknosed Nuclei (%) [2, 6]: 11% and 9%
- Population Tubulin-Different-Phenotype (%) [2, 6]: 21% and 15%
- Total Cell Count [2, 6]: 508 and 387
- Population Apoptotic (%) [2, 7]: 37% and 33%
- Population Fragmented Nuclei (%) [2, 7]: 6% and 7%
- Population Healthy Nuclei (%) [2, 7]: 79% and 78%
- Population Hoechst High Intensity Objects (%) [2, 7]: 7% and 13%
- Population Membrane Permeable-Phenotype (%) [2, 7]: 1% and 0%
- Population Mitochondria Different-Phenotype (%) [2, 7]: 46% and 70%
- Population Mitotic Cells (%) [2, 7]: 62% and 66%
- Population Normal (%) [2, 7]: 92% and 86%
- Population Pyknosed Nuclei (%) [2, 7]: 14%
- Population Tubulin-Different-Phenotype (%) [2, 7]: 52% and 48%
- Total Cell Count [2, 7]: 612 and 371
- Population Apoptotic (%) [2, 8]: 26% and 41%
- Population Fragmented Nuclei (%) [2, 8]: 12% and 10%
- Population Healthy Nuclei (%) [2, 8]: 80%
- Population Hoechst High Intensity Objects (%) [2, 8]: 2%
- Population Membrane Permeable-Phenotype (%) [2, 8]: 0% and 1%
- Population Mitochondria Different-Phenotype (%) [2, 8]: 22% and 27%
- Population Mitotic Cells (%) [2, 8]: 73% and 58%
- Population Normal (%) [2, 8]: 97%
- Population Pyknosed Nuclei (%) [2, 8]: 7% and 9%
- Population Tubulin-Different-Phenotype (%) [2, 8]: 20% and 19%
- Total Cell Count [2, 8]: 816 and 520
- Population Apoptotic (%) [2, 9]: 40%
- Population Fragmented Nuclei (%) [2, 9]: 13% and 10%
- Population Healthy Nuclei (%) [2, 9]: 77% and 72%
- Population Hoechst High Intensity Objects (%) [2, 9]: 7% and 18%
- Population Membrane Permeable-Phenotype (%) [2, 9]: 1% and 0%
- Population Mitochondria Different-Phenotype (%) [2, 9]: 45% and 53%
- Population Mitotic Cells (%) [2, 9]: 59% and 60%
- Population Normal (%) [2, 9]: 92% and 81%
- Population Pyknosed Nuclei (%) [2, 9]: 9% and 17%
- Population Tubulin-Different-Phenotype (%) [2, 9]: 38% and 36%
- Total Cell Count [2, 9]: 692 and 390
- Population Apoptotic (%) [3, 4]: 73% and 87%
- Population Fragmented Nuclei (%) [3, 4]: 24% and 17%
- Population Healthy Nuclei (%) [3, 4]: 66% and 76%
- Population Hoechst High Intensity Objects (%) [3, 4]: 3% and 0%
- Population Membrane Permeable-Phenotype (%) [3, 4]: 2% and 1%
- Population Mitochondria Different-Phenotype (%) [3, 4]: 3% and 0%
- Population Mitotic Cells (%) [3, 4]: 26% and 12%
- Population Normal (%) [3, 4]: 96% and 99%
- Population Pyknosed Nuclei (%) [3, 4]: 9% and 5%
- Population Tubulin-Different-Phenotype (%) [3, 4]: 2% and 0%
- Total Cell Count [3, 4]: 258 and 136
- Population Apoptotic (%) [3, 5]: 90%
- Population Fragmented Nuclei (%) [3, 5]: 26% and 21%
- Population Healthy Nuclei (%) [3, 5]: 64% and 70%
- Population Hoechst High Intensity Objects (%) [3, 5]: 1%
- Population Membrane Permeable-Phenotype (%) [3, 5]: 2% and 12%
- Population Mitochondria Different-Phenotype (%) [3, 5]: 1% and 7%
- Population Mitotic Cells (%) [3, 5]: 9% and 10%
- Population Normal (%) [3, 5]: 98%
- Population Pyknosed Nuclei (%) [3, 5]: 8% and 7%
- Population Tubulin-Different-Phenotype (%) [3, 5]: 1% and 4%
- Total Cell Count [3, 5]: 265 and 128
- Population Apoptotic (%) [3, 6]: 80% and 85%
- Population Fragmented Nuclei (%) [3, 6]: 21% and 16%
- Population Healthy Nuclei (%) [3, 6]: 69% and 75%
- Population Hoechst High Intensity Objects (%) [3, 6]: 2%
- Population Membrane Permeable-Phenotype (%) [3, 6]: 5% and 3%
- Population Mitochondria Different-Phenotype (%) [3, 6]: 2% and 6%
- Population Mitotic Cells (%) [3, 6]: 20% and 14%
- Population Normal (%) [3, 6]: 97%
- Population Pyknosed Nuclei (%) [3, 6]: 8%
- Population Tubulin-Different-Phenotype (%) [3, 6]: 2%
- Total Cell Count [3, 6]: 346 and 172
- Population Apoptotic (%) [3, 7]: 80% and 92%
- Population Fragmented Nuclei (%) [3, 7]: 21% and 14%
- Population Healthy Nuclei (%) [3, 7]: 71% and 77%
- Population Hoechst High Intensity Objects (%) [3, 7]: 2% and 0%
- Population Membrane Permeable-Phenotype (%) [3, 7]: 5% and 7%
- Population Mitochondria Different-Phenotype (%) [3, 7]: 3%
- Population Mitotic Cells (%) [3, 7]: 19% and 7%
- Population Normal (%) [3, 7]: 97% and 99%
- Population Pyknosed Nuclei (%) [3, 7]: 7% and 8%
- Population Tubulin-Different-Phenotype (%) [3, 7]: 4% and 3%
- Total Cell Count [3, 7]: 307 and 159
- Population Apoptotic (%) [3, 8]: 88% and 91%
- Population Fragmented Nuclei (%) [3, 8]: 16%
- Population Healthy Nuclei (%) [3, 8]: 75% and 73%
- Population Hoechst High Intensity Objects (%) [3, 8]: 1% and 2%
- Population Membrane Permeable-Phenotype (%) [3, 8]: 3% and 5%
- Population Mitochondria Different-Phenotype (%) [3, 8]: 1% and 4%
- Population Mitotic Cells (%) [3, 8]: 11% and 8%
- Population Normal (%) [3, 8]: 98% and 97%
- Population Pyknosed Nuclei (%) [3, 8]: 7% and 9%
- Population Tubulin-Different-Phenotype (%) [3, 8]: 1% and 4%
- Total Cell Count [3, 8]: 476 and 261
- Population Apoptotic (%) [3, 9]: 94% and 100%
- Population Fragmented Nuclei (%) [3, 9]: 17% and 13%
- Population Healthy Nuclei (%) [3, 9]: 74% and 77%
- Population Hoechst High Intensity Objects (%) [3, 9]: 1%
- Population Membrane Permeable-Phenotype (%) [3, 9]: 4% and 6%
- Population Mitochondria Different-Phenotype (%) [3, 9]: 1% and 3%
- Population Mitotic Cells (%) [3, 9]: 5% and 0%
- Population Normal (%) [3, 9]: 98%
- Population Pyknosed Nuclei (%) [3, 9]: 8%
- Population Tubulin-Different-Phenotype (%) [3, 9]: 1% and 2%
- Total Cell Count [3, 9]: 478 and 242
